Test results from ChEMBL document CHEMBL3046615, “Isolation of nematicidal compounds from Tagetes patula L. yellow flowers: structure-activity relationship studies against cyst nematode Heterodera zeae infective stage larvae” (2011).
Active and inactive are the calls of the source. The rule behind the calls is not given here.

Columns and labels:
Heterodera zeae [1] = experiment: Nematicidal activity against Heterodera zeae infective stage larvae assessed as nematode mortality at 0.25% under dark conditions measured 5 to 60 min post dose by stereoscopic microscopy; format: functional, organism-based
Method in brief: (§1)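 H. zeae freshly hatched second-stage juveniles, 100 per plate, three replicates, at 28 ± 2 °C under light or in a dark box. Dilutions are % of a stock: 30 mg/mL for extracts/fractions, 1 mg/mL for pure compounds. Methanol-, DMSO- or water-soluble samples were tested in glass cavity blocks. Petroleum ether-soluble samples were air-dried in the block and covered with agar pieces bearing cultured larvae. Mortality was followed over 5–60 min; each value is the mean of three experiments.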

Heterodera zeae [2] = experiment: Nematicidal activity against Heterodera zeae infective stage larvae assessed as nematode mortality at 0.5% under dark conditions measured 5 to 60 min post dose by stereoscopic microscopy; format: functional, organism-based; method in brief: as §1
Heterodera zeae [3] = experiment: Nematicidal activity against Heterodera zeae infective stage larvae assessed as nematode mortality at 0.5% under light conditions measured 48 hr post dose by stereoscopic microscopy; format: functional
Method in brief: (§2)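 Freshly hatched H. zeae second-stage juveniles, 100 per Petri plate, three replicates. Samples in MeOH, DMSO or water were tested in glass cavity blocks; petroleum ether samples were dried onto the block and larvae transferred on agar pieces. Percentages are dilutions of 30 mg/mL stocks (extracts/fractions) or 1 mg/mL stocks (pure compounds). Incubated at 28 ± 2 °C in light or dark box; mortality averaged over three replicates.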

Heterodera zeae [4] = experiment: Nematicidal activity against Heterodera zeae infective stage larvae assessed as nematode mortality at 0.5% under dark conditions measured 72 hr post dose by stereoscopic microscopy; format: functional; method in brief: as §2
Heterodera zeae [5] = experiment: Nematicidal activity against Heterodera zeae infective stage larvae assessed as nematode mortality at 0.25% under light conditions measured 24 hr post dose by stereoscopic microscopy; format: functional; method in brief: as §2
Heterodera zeae [6] = experiment: Nematicidal activity against Heterodera zeae infective stage larvae assessed as nematode mortality at 1% under dark conditions measured 5 to 60 min post dose by stereoscopic microscopy; format: functional, organism-based; method in brief: as §1
Heterodera zeae [7] = experiment: Nematicidal activity against Heterodera zeae infective stage larvae assessed as nematode mortality at 0.5% under light conditions measured 24 hr post dose by stereoscopic microscopy; format: functional; method in brief: as §2
Heterodera zeae [8] = experiment: Nematicidal activity against Heterodera zeae infective stage larvae assessed as nematode mortality at 2% under dark conditions measured 5 to 60 min post dose by stereoscopic microscopy; format: functional, organism-based; method in brief: as §1
Heterodera zeae [9] = experiment: Nematicidal activity against Heterodera zeae infective stage larvae assessed as nematode mortality at 0.25% under dark conditions measured 24 hr post dose by stereoscopic microscopy; format: functional; method in brief: as §2
Heterodera zeae [10] = experiment: Nematicidal activity against Heterodera zeae infective stage larvae assessed as nematode mortality at 5% under light conditions measured 5 to 60 min post dose by stereoscopic microscopy; format: functional, organism-based; method in brief: as §1
Heterodera zeae [11] = experiment: Nematicidal activity against Heterodera zeae infective stage larvae assessed as nematode mortality at 1% under light conditions measured 48 hr post dose by stereoscopic microscopy; format: functional; method in brief: as §2
Heterodera zeae [12] = experiment: Nematicidal activity against Heterodera zeae infective stage larvae assessed as nematode mortality at 1% under light conditions measured 5 to 60 min post dose by stereoscopic microscopy; format: functional, organism-based; method in brief: as §1
Heterodera zeae [13] = experiment: Nematicidal activity against Heterodera zeae infective stage larvae assessed as nematode mortality at 0.125% under light conditions measured 5 to 60 min post dose by stereoscopic microscopy; format: functional, organism-based; method in brief: as §1
Heterodera zeae [14] = experiment: Nematicidal activity against Heterodera zeae infective stage larvae assessed as nematode mortality at 2% under light conditions measured 5 to 60 min post dose by stereoscopic microscopy; format: functional, organism-based; method in brief: as §1
Heterodera zeae [15] = experiment: Nematicidal activity against Heterodera zeae infective stage larvae assessed as nematode mortality at 0.125% under dark conditions measured 24 hr post dose by stereoscopic microscopy; format: functional; method in brief: as §2
Heterodera zeae [16] = experiment: Nematicidal activity against Heterodera zeae infective stage larvae assessed as nematode mortality at 0.25% under dark conditions measured 48 hr post dose by stereoscopic microscopy; format: functional; method in brief: as §2
Heterodera zeae [17] = experiment: Nematicidal activity against Heterodera zeae infective stage larvae assessed as nematode mortality at 1% under dark conditions measured 48 hr post dose by stereoscopic microscopy; format: functional; method in brief: as §2
Heterodera zeae [18] = experiment: Nematicidal activity against Heterodera zeae infective stage larvae assessed as nematode mortality at 0.5% under light conditions measured 72 hr post dose by stereoscopic microscopy; format: functional; method in brief: as §2
Heterodera zeae [19] = experiment: Nematicidal activity against Heterodera zeae infective stage larvae assessed as nematode mortality at 0.5% under dark conditions measured 48 hr post dose by stereoscopic microscopy; format: functional; method in brief: as §2
Heterodera zeae [20] = experiment: Nematicidal activity against Heterodera zeae infective stage larvae assessed as nematode mortality at 0.125% under dark conditions measured 48 hr post dose by stereoscopic microscopy; format: functional; method in brief: as §2
Heterodera zeae [21] = experiment: Nematicidal activity against Heterodera zeae infective stage larvae assessed as nematode mortality at 0.125% under dark conditions measured 72 hr post dose by stereoscopic microscopy; format: functional; method in brief: as §2
Heterodera zeae [22] = experiment: Nematicidal activity against Heterodera zeae infective stage larvae assessed as nematode mortality at 1% under dark conditions measured 24 hr post dose by stereoscopic microscopy; format: functional; method in brief: as §2
Heterodera zeae [23] = experiment: Nematicidal activity against Heterodera zeae infective stage larvae assessed as nematode mortality at 0.125% under light conditions measured 24 hr post dose by stereoscopic microscopy; format: functional; method in brief: as §2
Heterodera zeae [24] = experiment: Nematicidal activity against Heterodera zeae infective stage larvae assessed as nematode mortality at 0.125% under light conditions measured 48 hr post dose by stereoscopic microscopy; format: functional; method in brief: as §2
Heterodera zeae [25] = experiment: Nematicidal activity against Heterodera zeae infective stage larvae assessed as nematode mortality at 0.25% under dark conditions measured 72 hr post dose by stereoscopic microscopy; format: functional; method in brief: as §2
Heterodera zeae [26] = experiment: Nematicidal activity against Heterodera zeae infective stage larvae assessed as nematode mortality at 0.25% under light conditions measured 5 to 60 min post dose by stereoscopic microscopy; format: functional, organism-based; method in brief: as §1
Heterodera zeae [27] = experiment: Nematicidal activity against Heterodera zeae infective stage larvae assessed as nematode mortality at 0.125% under light conditions measured 72 hr post dose by stereoscopic microscopy; format: functional; method in brief: as §2
Heterodera zeae [28] = experiment: Nematicidal activity against Heterodera zeae infective stage larvae assessed as nematode mortality at 0.5% under dark conditions measured 24 hr post dose by stereoscopic microscopy; format: functional; method in brief: as §2
Heterodera zeae [29] = experiment: Nematicidal activity against Heterodera zeae infective stage larvae assessed as nematode mortality at 1% under dark conditions measured 72 hr post dose by stereoscopic microscopy; format: functional; method in brief: as §2
Heterodera zeae [30] = experiment: Nematicidal activity against Heterodera zeae infective stage larvae assessed as nematode mortality at 1% under light conditions measured 72 hr post dose by stereoscopic microscopy; format: functional; method in brief: as §2
Heterodera zeae [31] = experiment: Nematicidal activity against Heterodera zeae infective stage larvae assessed as nematode mortality at 0.25% under light conditions measured 48 hr post dose by stereoscopic microscopy; format: functional; method in brief: as §2
Heterodera zeae [32] = experiment: Nematicidal activity against Heterodera zeae infective stage larvae assessed as nematode mortality at 1% under light conditions measured 24 hr post dose by stereoscopic microscopy; format: functional; method in brief: as §2
Heterodera zeae [33] = experiment: Nematicidal activity against Heterodera zeae infective stage larvae assessed as nematode mortality at 0.125% under dark conditions measured 5 to 60 min post dose by stereoscopic microscopy; format: functional, organism-based; method in brief: as §1
Heterodera zeae [34] = experiment: Nematicidal activity against Heterodera zeae infective stage larvae assessed as nematode mortality at 5% under dark conditions measured 5 to 60 min post dose by stereoscopic microscopy; format: functional, organism-based; method in brief: as §1
Heterodera zeae [35] = experiment: Nematicidal activity against Heterodera zeae infective stage larvae assessed as nematode mortality at 0.5% under light conditions measured 5 to 60 min post dose by stereoscopic microscopy; format: functional, organism-based; method in brief: as §1
Heterodera zeae [36] = experiment: Nematicidal activity against Heterodera zeae infective stage larvae assessed as nematode mortality at 0.25% under light conditions measured 72 hr post dose by stereoscopic microscopy; format: functional; method in brief: as §2

SMILES | Activity (Heterodera zeae [1]) | Activity (Heterodera zeae [2]) | mortality (Heterodera zeae [3]) [%] | mortality (Heterodera zeae [4]) [%] | mortality (Heterodera zeae [5]) [%] | Activity (Heterodera zeae [6]) | mortality (Heterodera zeae [7]) [%] | Activity (Heterodera zeae [8]) | mortality (Heterodera zeae [9]) [%] | Activity (Heterodera zeae [10]) | mortality (Heterodera zeae [11]) [%] | Activity (Heterodera zeae [12]) | Activity (Heterodera zeae [13]) | Activity (Heterodera zeae [14]) | mortality (Heterodera zeae [15]) [%] | mortality (Heterodera zeae [16]) [%] | mortality (Heterodera zeae [17]) [%] | mortality (Heterodera zeae [18]) [%] | mortality (Heterodera zeae [19]) [%] | mortality (Heterodera zeae [20]) [%] | other results
O=C(O)c1ccccc1 [BENZOIC ACID] | inactive | inactive | 10 | 80 | 0 | inactive | 0 | inactive | 0 | inactive | 50 | inactive | inactive | inactive | 0 | 10 | 70 | 40 | 50 | 0 | mortality (Heterodera zeae [21]): 0%; mortality (Heterodera zeae [22]): 0%; mortality (Heterodera zeae [23]): 0%; mortality (Heterodera zeae [24]): 0%; mortality (Heterodera zeae [25]): 50%; Activity (Heterodera zeae [26]): inactive; mortality (Heterodera zeae [27]): 0%; mortality (Heterodera zeae [28]): 0%; mortality (Heterodera zeae [29]): 80%; mortality (Heterodera zeae [30]): 70%; mortality (Heterodera zeae [31]): 0%; mortality (Heterodera zeae [32]): 0%; Activity (Heterodera zeae [33]): inactive; Activity (Heterodera zeae [34]): inactive; Activity (Heterodera zeae [35]): inactive; mortality (Heterodera zeae [36]): 0%
CCCCCCCCCCCCCCCCO [CETYL ALCOHOL] | inactive | inactive | 80 | 100 | 0 | inactive | 60 | inactive | 0 | inactive | 80 | inactive | inactive | inactive | 0 | 50 | 80 | 100 | 80 | 0 | mortality (Heterodera zeae [21]): 40%; mortality (Heterodera zeae [22]): 70%; mortality (Heterodera zeae [23]): 0%; mortality (Heterodera zeae [24]): 0%; mortality (Heterodera zeae [25]): 80%; Activity (Heterodera zeae [26]): inactive; mortality (Heterodera zeae [27]): 40%; mortality (Heterodera zeae [28]): 60%; mortality (Heterodera zeae [29]): 100%; mortality (Heterodera zeae [30]): 100%; mortality (Heterodera zeae [31]): 50%; mortality (Heterodera zeae [32]): 70%; Activity (Heterodera zeae [33]): inactive; Activity (Heterodera zeae [34]): inactive; Activity (Heterodera zeae [35]): inactive; mortality (Heterodera zeae [36]): 80%
COc1ccc(C(=O)O)cc1OC [VERATRIC ACID] | inactive | inactive | 80 | 80 | 10 | inactive | 60 | inactive | 30 | inactive | 100 | inactive | inactive | inactive | 10 | 40 | 60 | 100 | 50 | 20 | mortality (Heterodera zeae [21]): 50%; mortality (Heterodera zeae [22]): 50%; mortality (Heterodera zeae [23]): 10%; mortality (Heterodera zeae [24]): 50%; mortality (Heterodera zeae [25]): 80%; Activity (Heterodera zeae [26]): inactive; mortality (Heterodera zeae [27]): 100%; mortality (Heterodera zeae [28]): 50%; mortality (Heterodera zeae [29]): 90%; mortality (Heterodera zeae [31]): 50%; mortality (Heterodera zeae [32]): 80%; Activity (Heterodera zeae [33]): inactive; Activity (Heterodera zeae [34]): inactive; Activity (Heterodera zeae [35]): inactive; mortality (Heterodera zeae [36]): 100%
